Bioassay records (PubChem BioAssay)
HNF4A DNA FP: change in binding of human HNF4 alpha to DNA. 360,000 compounds, 0.3% hits. activity change, % at 10 µM. HNF4a-FITC DNA binding, fluorescence polarization, 1 h. P41235. AID 1224865; in the data active = activity change above about 30%, passing the limit was not always enough
TPT1 inh: blocks Candida albicans tRNA 2'-phosphotransferase. recombinant caTPT1, FP RNA substrate dephosphorylation. inhibition, % at 5 µM. 300,000 compounds, 0.81% hits. AID 1962;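 active = inhibition above the mean of all tested compounds plus 3 SD, set per screening campaign, cut at about 24% in these data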;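 also: plate controls were DMSO alone for no effect and ferristatin control at 100 nM for full effect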
Rpn11 block: inhibitors of human proteasome Rpn11; 360,000 compounds, 0.59% hits; human 26S proteasome, Ub4-pepOG fluorescence polarization; 20S core pre-blocked with epoxomicin; calls only at 20 µM; AID 588493;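 active = inhibition at 20 µM, scaled to each plate's controls, above about 33%, limit read from the data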
PKA-R1A activ: PKA-R1A complex activation; P00514+P68181; PKA-R1A dissociation, Cy5-IP20 fluorescence polarization; scaled: DMSO 0%, 113 µM cGMP 100%; activation, % at 11.4 µM; 340,000 compounds, 0.083% hits; AID 504707;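 active = percent activation above the mean of all tested compounds plus 3 SD, cut at about 19% in these data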;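 also: higher means more PKAc released from R1A so a rise in polarization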
PKA-R2B activ: activates the human PKA-R2B holoenzyme complex; P22694+P31323; activation, % at 11.4 µM; 340,000 compounds, 0.079% hits; AID 504700; PKA-R2B holoenzyme dissociation, Cy5-IP20 fluorescence polarization; R2B truncated from residue 108, S112A mutant; 0% DMSO only, 100% 113 µM cGMP;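 active = activation above a cutoff set at the mean over all compounds plus 3 SD, cut at about 18% in these data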;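 also: higher means more holoenzyme dissociation and a rise in polarization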
CSN inh: blocks human CSN-mediated cullin deneddylation; Q92905; 360,000 compounds, 0.38% hits; inhibition, % at 12.5 µM; Purified CSN, SCF-Nedd8-OG deneddylation, fluorescence polarization;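 active = pattern-corrected inhibition above about 35%, with an unprinted fluorescence ratio check between 0.5 and 1.5, limit read from the data, passing the limit was not always enough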;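 also: 0% = enzyme with substrate and 100% = substrate without enzyme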
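Schedule: reaction 90 min, room temperature / Assay system: HEK293T-derived human Csn5 enzyme / Input: Csn5 at 0.24 nM final / Measure: inhibition of Csn5 cleavage, % / Control set: substrate-only high control, full reaction low control / Technique: fluorescence polarization of the substrate / Buffer or medium: Tris/NaCl/DTT buffer, pH 7.5 / Reagent: SCFSkp2-Nedd8OG substrate at 10 nM final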
CSN deneddyl val: validation of inhibitors of human CSN-mediated cullin deneddylation; Csn5 deneddylation of SCF-Nedd8OG, fluorescence polarization, 90 min; inhibition, % at 16.6 µM; 540 compounds, 62% hits; shares compounds with CSN inh; in the data active = inhibition above about 50%;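 also: 0% = DMSO with enzyme and 100% = no enzyme wells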
MMP-2 counter: MMP-2 (human) inhibition, counter-screen for CSN hits | AID 720655 | inhibition, % at 16.6 µM | 540 compounds, 33% hits | shares compounds with CSN inh | recombinant MMP-2, FRET substrate fluorescence, 60 min;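 active = corrected plate-normalized z-score of 5 or more, or -5 or less, or inhibition of 15% or more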;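 also: plate controls were DMSO wells with enzyme for no effect and buffer wells lacking MMP-2 for full effect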
Target sequence (P08253 whole entry, looked up): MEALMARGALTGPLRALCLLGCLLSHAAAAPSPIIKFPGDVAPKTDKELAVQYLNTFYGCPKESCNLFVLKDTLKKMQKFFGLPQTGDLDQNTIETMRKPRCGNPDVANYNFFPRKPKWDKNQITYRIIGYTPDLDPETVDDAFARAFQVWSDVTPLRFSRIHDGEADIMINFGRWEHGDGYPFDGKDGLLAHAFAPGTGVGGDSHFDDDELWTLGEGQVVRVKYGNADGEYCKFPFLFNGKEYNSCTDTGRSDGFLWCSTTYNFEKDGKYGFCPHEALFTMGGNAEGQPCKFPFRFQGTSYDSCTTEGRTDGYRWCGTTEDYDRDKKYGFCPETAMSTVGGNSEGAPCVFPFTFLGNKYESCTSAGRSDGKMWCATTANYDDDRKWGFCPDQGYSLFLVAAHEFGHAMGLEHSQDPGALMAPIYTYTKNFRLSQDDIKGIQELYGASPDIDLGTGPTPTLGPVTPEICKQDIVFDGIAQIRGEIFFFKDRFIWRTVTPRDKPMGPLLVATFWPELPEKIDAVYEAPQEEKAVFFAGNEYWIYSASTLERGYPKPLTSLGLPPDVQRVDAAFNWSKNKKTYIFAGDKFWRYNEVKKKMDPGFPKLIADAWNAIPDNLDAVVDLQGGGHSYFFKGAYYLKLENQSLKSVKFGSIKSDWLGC
Thrombin counter: counter-screen for CSN deneddylation inhibitors: bovine thrombin inhibition | bovine thrombin cleavage of Ub4-pepOG, fluorescence polarization | shares compounds with CSN inh | AID 720656 | inhibition, % at 16.6 µM | 540 compounds, 49% hits;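 active = inhibition at or above a set limit, with a fluorescence interference ratio between 0.5 and a set maximum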
Active calls of the source: *; ! = not confirmed by another sample. Hits are enriched below; roughly 1.6% of the tested compounds scored in any of these assays.

How did Cc1ccccc1N1C(=O)CC(=O)NC1=O do in these assays?
HNF4A DNA FP: 2; TPT1 inh: 8; Rpn11 block: inactive; PKA-R1A activ: -8; PKA-R2B activ: 6; CSN inh: -3

What do the screens show for `O=c1c2ccccc2nc(/C=C/c2ccc([N+](=O)[O-])o2)n1-c1ccc(O)cc1`?
HNF4A DNA FP: 177; CSN inh: 50*; CSN deneddyl val: 65*; MMP-2 counter: -1; Thrombin counter: 46*

What do the screens show for `CC1=C(O)C(=O)C=C2C1=CC=C1C2(C)CCC2(C)C3CC(C)(C(=O)O)CCC3(C)CCC12C` (stereo unspecified)?
HNF4A DNA FP: -7; Rpn11 block: inactive; PKA-R1A activ: -4; PKA-R2B activ: -9; CSN inh: 42*; MMP-2 counter: 10; Thrombin counter: -1

What do the screens show for `O=C1NC(=O)C(=Cc2ccsc2)C(=O)N1`?
HNF4A DNA FP: -3; TPT1 inh: 1; Rpn11 block: inactive; PKA-R1A activ: -7; PKA-R2B activ: 3; CSN inh: -2

Results for O=c1[nH]c(=S)n(-c2ccc(Br)cc2)c(O)c1C=Nc1ccc(N2CCOCC2)cc1 ?
HNF4A DNA FP: 7; TPT1 inh: -34; Rpn11 block: inactive; PKA-R1A activ: -9; PKA-R2B activ: -16; CSN inh: -4

Results for Cn1ncnc2c(=O)n(C)c(=O)nc1-2 ?
HNF4A DNA FP: 112; TPT1 inh: 3; Rpn11 block: inactive; PKA-R1A activ: -15; PKA-R2B activ: -7; CSN inh: 74*; CSN deneddyl val: -21; MMP-2 counter: -7; Thrombin counter: -37

How did N#CC(C#N)=Cc1ccc(O)c(O)c1 do in these assays?
HNF4A DNA FP: -4; TPT1 inh: -1; Rpn11 block: inactive; PKA-R1A activ: 0; PKA-R2B activ: 6; CSN inh: 5

What do the screens show for `CCOP(=O)(OCC)C(NC(=O)CN1C(=O)c2ccccc2S1(=O)=O)C(Cl)(Cl)Cl` (stereo unspecified)?
HNF4A DNA FP: 2; TPT1 inh: -3; Rpn11 block: inactive; PKA-R1A activ: 2; PKA-R2B activ: 1; CSN inh: 3

What do the screens show for `CCCCn1c(NS(=O)(=O)c2ccccc2)c(C(=O)OCC)c2nc3ccccc3nc21`?
HNF4A DNA FP: 1; TPT1 inh: 2; Rpn11 block: inactive; PKA-R1A activ: 3; PKA-R2B activ: -12; CSN inh: 63*; CSN deneddyl val: 103*; MMP-2 counter: 7; Thrombin counter: -32

Results for Cc1cc(N(CCCl)CCCl)ccc1C=Cc1ccncn1 ?
HNF4A DNA FP: 67*; PKA-R1A activ: 4; PKA-R2B activ: 3; CSN inh: 41*; CSN deneddyl val: 53*; MMP-2 counter: -23; Thrombin counter: 37*

How did Clc1cccc(N2Cc3cc(-c4ccccc4)ccc3-n3nncc3C2)c1 do in these assays?
HNF4A DNA FP: -4; Rpn11 block: inactive; CSN inh: 69*; CSN deneddyl val: 66*; MMP-2 counter: 14; Thrombin counter: 25*

Results for CN(C)[C@@H]1C(=O)C(C(N)=O)=C(O)[C@@]2(O)C(=O)C3=C(O)c4c(O)cccc4[C@@](C)(O)C3[C@H](O)C12 (stereo partly specified) ?
HNF4A DNA FP: -57; TPT1 inh: -31; PKA-R1A activ: -6; PKA-R2B activ: -1; CSN inh: 37*!; CSN deneddyl val: 89*; MMP-2 counter: 9; Thrombin counter: 13

What do the screens show for `O=C(O)c1nn(Cc2ccc(Cl)cc2)c2ccccc12`?
HNF4A DNA FP: -3; Rpn11 block: inactive; PKA-R1A activ: 8; PKA-R2B activ: 0; CSN inh: -2

What do the screens show for `CN1C(C(=O)N2CCC3(CC2)OCCO3)=CC(c2ccc(F)cc2)=NS1(=O)=O`?
HNF4A DNA FP: -2; TPT1 inh: -2; Rpn11 block: inactive; PKA-R1A activ: 3; PKA-R2B activ: -6; CSN inh: -4

What do the screens show for `O=C1CC(c2ccccc2)CN1` (stereo unspecified)?
HNF4A DNA FP: 2; TPT1 inh: -2; Rpn11 block: inactive; PKA-R1A activ: 0; PKA-R2B activ: -5; CSN inh: 15
